Published values collected from several papers.
Each line is one published result; the experiments were not run side by side.
CA1: Carbonic anhydrase 1 (CA1, Homo sapiens, UniProt P00915)
LATS1: Serine/threonine-protein kinase LATS1 (LATS1, Homo sapiens, UniProt O95835)
SLC18A2: Synaptic vesicular amine transporter (SLC18A2, Homo sapiens, UniProt Q05940)
ADRA2A: Alpha-2A adrenergic receptor (ADRA2A, Homo sapiens, UniProt P08913)

SMILES	target	effect on	mode	technique	pH	measurement	result
CN1CCC(=C2c3ccccc3CC(=O)c3sccc32)CC1	CA1	enzyme activity	inhibitor	absorbance	pH 7.4	IC50	10300 nM
c1cc(-c2ccc(C3CCNCC3)cc2)c2cc[nH]c2n1	LATS1	target engagement in cells	–	BRET	–	IC50	> 50000 nM
O=C(CCCN1CCC(O)(c2ccc(Br)cc2)CC1)c1ccc(F)cc1	SLC18A2	transporter uptake	inhibitor	–	–	IC50	92 nM
Cc1cc(-c2ccnc3[nH]cc(F)c23)cc(F)c1[C@@]1(O)[C@H](C)CN(C2CCS(=O)(=O)CC2)C[C@@H]1C	LATS1	binding	–	TR-FRET	–	Kd	2.5 nM
Cc1cc(Oc2ncccc2CN2CCN(c3ccccc3)CC2)ccc1-c1c(C)c(=O)[nH]c(=O)n1C	ADRA2A	cAMP	agonist	luciferase	–	EC50	10700 nM
Cc1cc(C#CC2(O)CCCCC2)cc2c1cc(C(=O)O)n2-c1ccccc1	Microphthalmia-associated transcription factor (Homo sapiens, UniProt O75030)	binding	–	ITC	–	Kd	3500 nM
Cc1cc(Oc2ncccc2CN2CCN(c3ccc(F)cc3F)CC2)ccc1-c1c(C)c(=O)[nH]c(=O)n1C	ADRA2A	ligand displacement	–	radioligand	–	Ki	326 nM
O=c1n(CCCN2CCN(c3cccc(Cl)c3)CC2)nc2ccccn12	SLC18A2	transporter uptake	inhibitor	–	–	IC50	2780 nM
Cc1cc(Oc2ncccc2CN2CCN(CCc3ccccc3)CC2)ccc1-c1c(C)c(=O)[nH]c(=O)n1C	ADRA2A	ligand displacement	–	radioligand	–	Ki	2540 nM
Nc1nc2c(ncn2COCCO)c(=O)[nH]1	Carbonic anhydrase 2 (CA2, Homo sapiens, UniProt P00918)	enzyme activity	inhibitor	absorbance	pH 7.4	IC50	13800 nM
CC1CNCCC1(O)c1ccc(-c2ccnc3[nH]cc(F)c23)cc1 (centres unmarked)	LATS1	enzyme activity	inhibitor	radiometric	–	IC50	9.8 nM
CN(C)CCCN1c2ccccc2Sc2ccc(Cl)cc21	SLC18A2	transporter uptake	inhibitor	–	–	IC50	3400 nM
Cc1cc(Oc2ncccc2CN2CCN(Cc3ccc(F)cc3)CC2)ccc1-c1c(C)c(=O)[nH]c(=O)n1C	ADRA2A	ligand displacement	–	radioligand	–	Ki	2210 nM
Cc1ccccc1N1CCN(CCc2nnc3n2CCCC3)CC1	SLC18A2	transporter uptake	inhibitor	–	–	IC50	566 nM
Cc1cc(-c2ccnc3[nH]cc(F)c23)cc(F)c1[C@@]1(O)[C@H](C)CN(C(=O)CN)C[C@@H]1C	LATS1	binding	–	TR-FRET	–	Kd	0.9 nM
O=C1Nc2ccc(Cl)cc2[C@@](C#CC2CC2)(C(F)(F)F)O1	SLC18A2	transporter uptake	inhibitor	–	–	IC50	6120 nM
Cc1cc(Oc2ncccc2CN2CCN(c3cccc(Cl)c3Cl)CC2)ccc1-c1c(C)c(=O)[nH]c(=O)n1C	ADRA2A	ligand displacement	–	radioligand	–	Ki	214 nM
CC(C)NCC(O)COc1ccc(COCCOC(C)C)cc1 (centres unmarked)	SLC18A2	transporter uptake	inhibitor	–	–	IC50	7540 nM
Cc1cc(Oc2ncccc2CN2CCN(c3cccc4ccccc34)CC2)ccc1-c1c(C)c(=O)[nH]c(=O)n1C	ADRA2A	ligand displacement	–	radioligand	–	Ki	186 nM
CC(C)(C(=O)O)c1ccc(C(O)CCCN2CCC(C(O)(c3ccccc3)c3ccccc3)CC2)cc1 (centres unmarked)	CA1	enzyme activity	inhibitor	absorbance	pH 7.4	IC50	19300 nM
